Results published in ChEMBL document CHEMBL5244228, “Novel linked butanolide dimer compounds increase adiponectin production during adipogenesis in human mesenchymal stem cells through peroxisome proliferator-activated receptor γ modulation” (Eur J Med Chem, 2020).
Active and inactive are the calls of the source. No cut-off for these calls is given here.

Legend:
[1] = target: T1, Peroxisome proliferator-activated receptor gamma (Homo sapiens) (UniProt P37231); assay: Displacement of Fluormone Pan-PPAR Green from GST-tagged human PPAR-gamma ligand binding domain at 10 uM by LanthaScreen TR-FRET competitive binding assay
T1 sequence (whole entry): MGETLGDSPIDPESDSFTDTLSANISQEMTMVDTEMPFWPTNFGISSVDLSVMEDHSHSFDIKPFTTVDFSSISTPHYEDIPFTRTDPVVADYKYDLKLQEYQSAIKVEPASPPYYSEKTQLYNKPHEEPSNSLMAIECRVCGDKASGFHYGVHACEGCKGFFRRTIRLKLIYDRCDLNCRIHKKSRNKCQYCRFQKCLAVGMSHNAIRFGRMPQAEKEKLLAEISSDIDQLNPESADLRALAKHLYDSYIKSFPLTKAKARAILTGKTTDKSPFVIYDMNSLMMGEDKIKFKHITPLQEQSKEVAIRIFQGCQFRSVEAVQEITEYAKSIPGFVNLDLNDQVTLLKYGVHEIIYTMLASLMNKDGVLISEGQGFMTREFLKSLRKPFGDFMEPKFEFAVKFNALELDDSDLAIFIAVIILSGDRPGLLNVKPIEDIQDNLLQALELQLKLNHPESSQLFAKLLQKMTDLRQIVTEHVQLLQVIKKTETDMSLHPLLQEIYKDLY
In short: (§1)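 TR-FRET competitive binding run with a LanthaScreen kit, following a previously described protocol; values read on a plate reader.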

[2] = target: T2, Peroxisome proliferator-activated receptor alpha (Homo sapiens) (UniProt Q07869); assay: Displacement of Fluormone Pan-PPAR Green from GST-tagged human PPAR-alpha ligand binding domain at 10 uM by LanthaScreen TR-FRET competitive binding assay; in short: as §1
T2 sequence (whole entry): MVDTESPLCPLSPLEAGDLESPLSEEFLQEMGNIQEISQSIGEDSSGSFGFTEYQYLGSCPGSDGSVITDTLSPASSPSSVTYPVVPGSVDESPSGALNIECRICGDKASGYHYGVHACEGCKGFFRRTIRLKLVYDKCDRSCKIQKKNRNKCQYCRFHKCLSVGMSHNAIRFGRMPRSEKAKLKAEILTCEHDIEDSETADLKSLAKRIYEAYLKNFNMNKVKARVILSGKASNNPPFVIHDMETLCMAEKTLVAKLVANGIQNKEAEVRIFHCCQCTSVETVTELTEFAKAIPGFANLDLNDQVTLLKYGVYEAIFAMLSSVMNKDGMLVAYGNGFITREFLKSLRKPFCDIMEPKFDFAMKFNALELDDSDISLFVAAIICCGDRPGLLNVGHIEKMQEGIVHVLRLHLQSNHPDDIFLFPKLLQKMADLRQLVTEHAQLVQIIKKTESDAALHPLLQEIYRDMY

[3] = target: T3, Peroxisome proliferator-activated receptor delta (Homo sapiens) (UniProt Q03181); assay: Displacement of Fluormone Pan-PPAR Green from GST-tagged human PPAR-delta ligand binding domain at 10 uM by LanthaScreen TR-FRET competitive binding assay; in short: as §1
T3 sequence (whole entry): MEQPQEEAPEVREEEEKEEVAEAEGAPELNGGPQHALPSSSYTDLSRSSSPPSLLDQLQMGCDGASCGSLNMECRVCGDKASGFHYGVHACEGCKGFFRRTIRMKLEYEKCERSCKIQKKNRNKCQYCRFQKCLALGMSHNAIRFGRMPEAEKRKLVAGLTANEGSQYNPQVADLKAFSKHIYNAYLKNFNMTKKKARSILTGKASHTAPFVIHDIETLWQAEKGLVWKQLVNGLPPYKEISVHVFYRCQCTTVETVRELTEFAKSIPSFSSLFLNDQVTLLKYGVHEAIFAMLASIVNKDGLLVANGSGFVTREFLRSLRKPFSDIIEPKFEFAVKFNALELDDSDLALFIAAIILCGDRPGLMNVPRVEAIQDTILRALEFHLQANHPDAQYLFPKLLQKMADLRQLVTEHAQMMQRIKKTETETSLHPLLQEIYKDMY

[4] = target: T4, Peroxisome proliferator-activated receptor gamma (Homo sapiens, UniProt P37231); assay: Agonist activity at PPAR-gamma in human BMMSC cells assessed as induction of adiponectin production in presence of IDX adipogenic induction medium and measured on day 5 by ELISA; type: cell-based
T4 sequence (P37231 whole entry): T1 sequence (whole entry)

[5] = target: T4, Peroxisome proliferator-activated receptor gamma; assay: Displacement of [3H]rosiglitazone from human PPAR-gamma incubated for 1 day by radioligand binding assay
[6] = target: T1, Peroxisome proliferator-activated receptor gamma (Homo sapiens); assay: Partial agonist activity at PPAR-gamma in human BMMSC cells assessed as inhibition of pioglitazone-induced adiponectin production at 1 to 10 uM in presence of IDX adipogenic induction medium and pioglitazone and measured on day 5 by ELISA; type: cell-based; conditions: filed as partial agonist, dose 1-10 µM, time 5.0 day
In short: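 Human bone marrow MSCs grown in DMEM (1 g/L glucose), 10% FBS, 1% pen-strep. Adipogenesis induced in DMEM (4.5 g/L glucose), 10% FBS, insulin, dexamethasone, IBMX, with compounds co-added alongside pioglitazone. Supernatants collected on day 5; adiponectin quantified by ELISA. Mean ± SD, n = 3.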

[7] = target: T1, Peroxisome proliferator-activated receptor gamma (Homo sapiens); assay: Displacement of [3H]rosiglitazone from human PPAR-gamma at 30 uM incubated for 1 day by radioligand binding assay; conditions: filed as agonist

| SMILES | Activity ([1]; filed as agonist) | Activity [2] | Activity [3] | Activity ([1]; filed as partial agonist) | EC50 [4] | Ki [5] | Activity [6] | Activity [7] |
| --- | --- | --- | --- | --- | --- | --- | --- | --- |
| CCCCC/C=C1/C(=O)O[C@@H](C)[C@H]1O | Active | inactive | inactive | – | – | – | – | – |
| CCCCCCCC/C=C1/C(=O)O[C@@H](C)[C@H]1O | Active | inactive | inactive | – | – | – | – | – |
| CCCCCCC/C=C1/C(=O)O[C@@H](C)[C@H]1O | Active | inactive | inactive | – | – | – | – | – |
| CCCCC/C=C1/C(=O)O[C@@H](C)[C@@H]1O | Active | inactive | inactive | – | – | – | – | – |
| CCCC=C1C(=O)O[C@@H](C)[C@@H]1O | Active | inactive | inactive | – | 19 µM | 22 µM | – | – |
| CCC/C=C1/C(=O)O[C@@H](C)[C@H]1O | Active | inactive | inactive | – | 25.3 µM | > 30 µM | – | 48.5% |

The next lines start with the values.

| Activity ([1]; filed as agonist) | Activity [2] | Activity [3] | Activity ([1]; filed as partial agonist) | EC50 [4] | Ki [5] | Activity [6] | Activity [7] | SMILES |
| --- | --- | --- | --- | --- | --- | --- | --- | --- |
| Active | inactive | inactive | – | – | – | – | – | CCCCCCCCCCC/C=C1/C(=O)O[C@@H](C)[C@H]1O |
| Active | inactive | inactive | – | – | – | – | – | CCCCCCCCCCCC/C=C1/C(=O)O[C@@H](C)[C@H]1O |
| – | inactive | inactive | Active | > 30 µM | 9.2 µM | Dose-Dependent Effect | – | CCCCCCCCCCCCC/C=C1/C(=O)O[C@@H](C)[C@H]1O |
| Active | inactive | inactive | – | – | – | – | – | CCCCCCCCC/C=C1/C(=O)O[C@@H](C)[C@H]1O |
| Active | inactive | inactive | – | > 30 µM | 1.9 µM | – | – | CCCCCCCCCCCCC/C=C1/C(=O)O[C@@H](C)[C@@H]1O |
| Active | inactive | inactive | – | – | – | – | – | CCCCCCCCCC/C=C1/C(=O)O[C@@H](C)[C@H]1O |
